This is an account of results in ChEMBL document CHEMBL3120128, “Evaluation of intestinal permeability of vicenin-2 and lychnopholic acid from Lychnophora salicifolia (Brazilian arnicão) using Caco-2 cells” (J Nat Prod, 2014).

The nature of data set [1]: Lipophilicity, log P of the compound by micellar chromatography. It counts as physicochemical.
The test system of data set [2] is Caco-2. Put plainly: Apparent permeability from apical to basolateral side in human Caco2 cells in HBSS medium at 50 uM by HPLC-DAD analysis. It is filed as ADME, cell-based. As to conditions: caco-2, 50 µM; call rule not given here. For orientation: Caco-2 cells form a polarised layer with tight junctions and transporters.
For data set [3], the system named is Caco-2. The experiment in a line: Apparent permeability from basolateral to apical side in human Caco2 cells in glucose rich medium at 50 to 100 uM at pH 7.4 by HPLC-DAD analysis. It is filed as ADME, cell-based. The following applies: caco-2, pH 7.4, 100 µM.
Data set [4] deals with Caco-2. The experiment in a line: Apparent permeability from apical to basolateral side in human Caco2 cells in low glucose medium at 50 uM at pH 7.4 by HPLC-DAD analysis. It is filed as ADME, cell-based. As to conditions: caco-2, pH 7.4, 50 µM.
The test system of data set [5] is Caco-2. The experiment in a line: Apparent permeability from apical to basolateral side in human Caco2 cells in glucose free medium at 50 uM at pH 7.4 by HPLC-DAD analysis. It counts as ADME, cell-based. The following applies: caco-2, pH 7.4, 50 µM.
The test system of data set [6] is Caco-2. Put plainly: Apparent permeability from basolateral to apical side in human Caco2 cells in HBSS medium at 50 uM by HPLC-DAD analysis. It is filed as ADME, cell-based. As to conditions: caco-2, 50 µM.
Data set [7] relates to Caco-2. Put plainly: Apparent permeability from apical to basolateral side in human Caco2 cells in glucose rich medium at 50 to 100 uM at pH 7.4 by HPLC-DAD analysis. As to conditions: caco-2, pH 7.4, 100 µM.
The subject of data set [8] is Caco-2. The experiment in a line: Apparent permeability from basolateral to apical side in human Caco2 cells in low glucose medium at 50 uM at pH 7.4 by HPLC-DAD analysis. It is filed as ADME, cell-based. The following applies: caco-2, pH 7.4, 50 µM.
Data set [9] relates to Caco-2. The experiment in a line: Apparent permeability from apical to basolateral side in human Caco2 cells in glucose free medium at 50 uM at pH 6.0 in apical side and pH 7.4 at basolateral side by HPLC-DAD analysis. The following applies: caco-2, pH 6, 50 µM. It is filed as ADME, cell-based.
Data set [10] in a line: Stability of the compound at 25 degC by HPLC-DAD analysis. It is filed as physicochemical.
In data set [11] the test system is Caco-2. Put plainly: Apparent permeability from basolateral to apical side in human Caco2 cells in glucose free medium at 50 uM at pH 6.0 in apical side and pH 7.4 at basolateral side by HPLC-DAD analysis. As to conditions: caco-2, pH 6, 50 µM. It counts as ADME, cell-based.
In data set [12] the test system is Caco-2. The experiment in a line: Apparent permeability from apical to basolateral side in human Caco2 cells in glucose rich medium at 50 to 100 uM at pH 7.4 by HPLC-DAD analysis. It counts as ADME, cell-based. As to conditions: caco-2, pH 7.4, 100 µM.
For data set [13], the system named is Caco-2. The experiment in a line: Apparent permeability from basolateral to apical side in human Caco2 cells in glucose free medium at 50 uM at pH 7.4 by HPLC-DAD analysis. It is filed as ADME, cell-based. As to conditions: caco-2, pH 7.4, 50 µM.
Data set [14] deals with Caco-2. Put plainly: Cytotoxicity against human Caco2 cells at 50 to 200 uM relative to control. The following applies: caco-2, 200 µM. It is filed as cell-based. A digest of the protocol: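 Toxicity judged from TEER of Caco-2 monolayers, measured with an epithelial voltohmmeter before and after exposure. Compared against control monolayers in transport medium without compound.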

Data set [15] in a line: Apparent permeability from apical to basolateral side in human Caco2 cells at 25 uM at pH 7.4 after 30 mins by HPLC-DAD analysis. It counts as ADME, cell-based. As to conditions: Caco-2, pH 7.4.
For data set [16], the system named is Caco-2. Put plainly: Efflux ratio of apparent permeability from apical to basolateral side to basolateral to apical side in human Caco2 cells at 50 uM at pH 7.4 by HPLC-DAD analysis. It counts as ADME, cell-based. As to conditions: caco-2, pH 7.4, 50 µM. In a few lines:
(§1)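 Glucose-rich transport medium (25 mM glucose), pH 7.4 in both apical and basolateral compartments, donor concentration 25 or 50 μM. Papp = (ΔQ/Δt)/(A·C0), from the linear appearance rate on the receiver side. Ratios are calculated as Papp A→B/Papp B→A and Papp B→A/Papp A→B.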

Data set [17] is described as follows: Apparent permeability from basolateral to apical side in human Caco2 cells at 50 uM at pH 7.4 by HPLC-DAD analysis. It counts as ADME, cell-based. As to conditions: Caco-2, pH 7.4.
Data set [18] concerns Caco-2. Put plainly: Efflux ratio of apparent permeability from apical to basolateral side to basolateral to apical side in human Caco2 cells at 25 uM at pH 7.4 by HPLC-DAD analysis. It counts as ADME, cell-based. As to conditions: caco-2, pH 7.4, 25 µM. A digest of the protocol:
as §1

A short description of data set [19]: Apparent permeability from basolateral to apical side in human Caco2 cells at 25 uM at pH 7.4 by HPLC-DAD analysis. It is filed as ADME, cell-based. The following applies: Caco-2, pH 7.4.
A short description of data set [20]: Efflux ratio of apparent permeability from basolateral to apical side to apical to basolateral side in human Caco2 cells at 50 uM at pH 7.4 by HPLC-DAD analysis. It counts as ADME, cell-based. The following applies: Caco-2, pH 7.4. In a few lines:
as §1

Data set [21] is described as follows: Apparent permeability from apical to basolateral side in human Caco2 cells at 50 uM at pH 7.4 after 30 mins by HPLC-DAD analysis. The following applies: Caco-2, pH 7.4. It is filed as ADME, cell-based.
The nature of data set [22]: Efflux ratio of apparent permeability from basolateral to apical side to apical to basolateral side in human Caco2 cells at 25 uM at pH 7.4 by HPLC-DAD analysis. As to conditions: Caco-2, pH 7.4. It counts as ADME, cell-based. A digest of the protocol:
as §1

In data set [23] the test system is Caco-2. The experiment in a line: Apparent permeability from basolateral to apical side in human Caco2 cells in glucose free medium at 25 uM at pH 6.0 in apical side and pH 7.4 at basolateral side by HPLC-DAD analysis. It counts as ADME, cell-based. The following applies: caco-2, pH 6, 25 µM.
The test system of data set [24] is Caco-2. The experiment in a line: Apparent permeability from apical to basolateral side in human Caco2 cells in glucose free medium at 25 uM at pH 6.0 in apical side and pH 7.4 at basolateral side by HPLC-DAD analysis. It counts as ADME, cell-based. As to conditions: caco-2, pH 6, 25 µM.
For data set [25], the system named is Caco-2. Put plainly: Cellular uptake in human Caco2 cells. It is filed as ADME, cell-based.

As a reminder, the logP is the decadic logarithm of the partition coefficient of the neutral form, usually between octanol and water. Low readings indicate a more hydrophilic compound, high ones a more lipophilic compound. In the case of `O=c1cc(-c2ccc(O)cc2)oc2c([C@@H]3O[C@H](CO)[C@@H](O)[C@H](O)[C@H]3O)c(O)c([C@@H]3O[C@H](CO)[C@@H](O)[C@H](O)[C@H]3O)c(O)c12`, in data set [1], the logP was -4.31. The permeability result with Caco-2 [2], with Caco-2 [3], in the data set on Caco-2 [4], with Caco-2 [5], with Caco-2 [6] and with Caco-2 [7] was “impermeable” throughout. Moreover, the permeability entry with Caco-2 [8], in the data set with Caco-2 [9], with Caco-2 [11], in the data set on Caco-2 [12] and with Caco-2 [13] was “impermeable” in each case. Further, the Stability in data set [10] came out at 99%. In addition, the Activity entry in the data set with Caco-2 [14] is recorded as “Non-toxic”.

A word on the Papp A→B: it is the apparent permeability from the apical to the basolateral side of a cell layer. What is called Papp B→A is how fast a substance crosses the layer from the basolateral side. The term efflux ratio denotes the permeability from basolateral to apical divided by that in the opposite direction, in the common usage. As to `C=C1CC/C=C(/C(=O)O)C[C@H](O)[C@@H]2[C@@H]1CC2(C)C`, in data set [15], the Papp A→B at 0.5 h, 25 µM stood at 4.68 ×10⁻⁶ cm/s. Moreover, the Ratio in the data set with Caco-2 [16] was 0.97; with Caco-2 [18] it was 1.06. In [17], the Papp B→A at 50 µM is 4.17 ×10⁻⁶ cm/s. In addition, in [19], the Papp B→A at 25 µM worked out at 4.41 ×10⁻⁶ cm/s. In data set [20], the efflux ratio at 50 µM was 1.02. The compound further returned a Stability in [10] of 98%. Besides, the Papp A→B at 0.5 h, 50 µM in [21] turned out to be 4.07 ×10⁻⁶ cm/s. The efflux ratio at 25 µM in data set [22] was determined as 0.94. Also, the Activity result in the data set with Caco-2 [14] is on record as “Non-toxic”.

As to `O=c1cc(-c2ccc(O)cc2)oc2cc(O)cc(O)c12` [APIGENIN], the permeability entry with Caco-2 [23] and in the data set on Caco-2 [24] was “impermeable” throughout. In addition, the Drug uptake result in the data set on Caco-2 [25] is recorded as “Active”.
